Results on one molecule are retold here after ChEMBL document CHEMBL1154352, “Toll-like receptor 7 selective synthetic oligoribonucleotide agonists: synthesis and structure-activity relationship studies” (J Med Chem, 2009).

Data set [1] in a line: Metabolic stability in human serum assessed as full length product remaining after 10 mins by HPLC. It is filed as ADME, cell-free. To be noted: read-out: Stability. Put shortly:
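About 0.5 A260 units compound in 1% human serum in PBS, 37 °C; aliquot taken at 10 min, analysed by anion-exchange HPLC for percent intact full-length product.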

In data set [2] the target is T1, Toll-like receptor 8 (Homo sapiens) (UniProt Q9NR97).
T1 sequence (whole entry): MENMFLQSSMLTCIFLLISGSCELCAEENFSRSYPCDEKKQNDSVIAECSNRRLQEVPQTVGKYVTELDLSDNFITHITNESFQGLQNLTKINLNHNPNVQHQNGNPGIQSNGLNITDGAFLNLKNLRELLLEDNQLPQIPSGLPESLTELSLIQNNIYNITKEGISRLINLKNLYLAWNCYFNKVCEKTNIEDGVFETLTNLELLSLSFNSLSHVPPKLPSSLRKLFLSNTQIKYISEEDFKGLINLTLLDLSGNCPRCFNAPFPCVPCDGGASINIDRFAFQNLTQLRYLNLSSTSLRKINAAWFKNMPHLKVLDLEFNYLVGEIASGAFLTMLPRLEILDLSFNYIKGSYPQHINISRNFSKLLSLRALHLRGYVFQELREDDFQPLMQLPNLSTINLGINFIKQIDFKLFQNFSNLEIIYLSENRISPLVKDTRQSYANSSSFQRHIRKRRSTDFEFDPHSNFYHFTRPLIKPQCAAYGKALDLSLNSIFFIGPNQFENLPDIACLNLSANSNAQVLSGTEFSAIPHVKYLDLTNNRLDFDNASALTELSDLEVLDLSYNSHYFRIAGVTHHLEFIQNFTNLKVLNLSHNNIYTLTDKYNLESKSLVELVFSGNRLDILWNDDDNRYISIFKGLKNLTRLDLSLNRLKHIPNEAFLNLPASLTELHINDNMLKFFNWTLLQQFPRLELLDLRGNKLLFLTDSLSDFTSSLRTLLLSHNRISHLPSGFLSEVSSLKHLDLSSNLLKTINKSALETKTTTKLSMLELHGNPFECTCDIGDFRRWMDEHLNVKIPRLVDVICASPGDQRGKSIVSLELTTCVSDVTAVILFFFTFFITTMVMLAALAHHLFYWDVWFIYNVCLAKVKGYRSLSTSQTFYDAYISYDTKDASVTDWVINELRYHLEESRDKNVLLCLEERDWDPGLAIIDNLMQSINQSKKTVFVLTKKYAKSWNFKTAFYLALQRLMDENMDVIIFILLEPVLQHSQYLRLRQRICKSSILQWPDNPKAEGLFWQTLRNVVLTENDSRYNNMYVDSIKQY
The data set is described as follows: Activation of human TLR8 expressed in HEK293XL assessed as fold induction of NF-kappaB activity at 50 ug/ml after 18 hrs by reporter gene assay relative to control. Put shortly:
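HEK293 cells stably expressing human TLR7 or TLR8, transiently transfected with SEAP reporter plasmid; medium replaced, SIMRA compounds added, 18 h incubation. Supernatant SEAP measured by QuantiBlue; expressed as fold increase in NF-κB activity over PBS control. Tabulated data at 50 μg/mL, representative of three independent experiments.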
For orientation: A reporter such as luciferase makes a cellular process visible.

The species entered for data set [3] is Homo sapiens. The data set is described as follows: Ratio of human TLR7 activity to human TLR8 activity. In outline:
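TLR7/TLR8 ratio computed from fold NF-κB (SEAP reporter) activation in HEK293 cells stably expressing human TLR7 versus TLR8, compounds at 50 μg/mL, 18 h exposure; representative of three independent experiments.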

Data set [4] has as its target Toll-like receptor 3 (Homo sapiens) (UniProt O15455). The data set is described as follows: Activation of human TLR3 expressed in HEK293 assessed as induction of NF-kappaB activity reporter gene assay. In kind it is cell-based.
The species entered for data set [5] is Homo sapiens. The data set can be described thus: Immunostimulatory activity in human pDC assessed as induction of IFNalpha at 100 ug/ml after 24 hrs. It is filed as functional. Put shortly:
(§1)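 Human pDCs plated at 1 × 10^6 cells/mL; compounds in PBS added, 37 °C for 24 h; supernatant cytokines/chemokines by human Luminex multiplex kit.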

Data set [6] concerns PBMC. The data set can be described thus: Immunomodulatory activity in human PBMC assessed as induction of IL12 at 50 ug/ml after 24 hrs. In kind it is functional, cell-based. In outline:
(§2)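 Human PBMCs plated at 5 × 10^6 cells/mL; compounds dissolved in PBS added at various concentrations, 37 °C for 24 h. Supernatant cytokines/chemokines quantified with human Luminex multiplex kit.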

The test system of data set [7] is PBMC. The data set can be described thus: Immunomodulatory activity in human PBMC assessed as induction of TNFalpha at 50 ug/ml after 24 hrs. In kind it is functional, cell-based. In outline:
as §2

Data set [8] deals with PBMC. The data set can be described thus: Immunomodulatory activity in human PBMC assessed as induction of IFNalpha at 50 ug/ml after 24 hrs. It is filed as functional, cell-based. Put shortly: as §2
Data set [9] has as its system PBMC. The data set is described as follows: Immunomodulatory activity in human PBMC assessed as induction of MIP1alpha at 50 ug/ml after 24 hrs. It is filed as functional, cell-based. In outline: as §2
Data set [10] concerns PBMC. The data set is described as follows: Immunomodulatory activity in human PBMC assessed as induction of MIP1beta at 50 ug/ml after 24 hrs. It is filed as functional, cell-based. In outline: as §2
For data set [11], the system named is PBMC. The data set can be described thus: Immunomodulatory activity in human PBMC assessed as induction of IP10 at 50 ug/ml after 24 hrs. It is filed as functional, cell-based. In outline:
as §2

Data set [12] has as its system PBMC. The data set can be described thus: Immunomodulatory activity in human PBMC assessed as induction of MCP1 at 50 ug/ml after 24 hrs. It is filed as functional, cell-based. Put shortly: as §2
For data set [13], the system named is PBMC. The data set is described as follows: Immunomodulatory activity in human PBMC assessed as induction of IL6 at 50 ug/ml after 24 hrs. In kind it is functional, cell-based. In outline:
as §2

In data set [14] the test system is PBMC. The data set can be described thus: Immunomodulatory activity in human PBMC assessed as induction of IL1-beta at 50 ug/ml after 24 hrs. It is filed as functional, cell-based. Put shortly: as §2
Data set [15] is filed under the species Homo sapiens. The data set can be described thus: Immunostimulatory activity in human pDC assessed as induction of IL6 at 100 ug/ml after 24 hrs. In kind it is functional. Put shortly: as §1
Data set [16] is filed under the species Homo sapiens. The data set can be described thus: Immunostimulatory activity in human mDC assessed as induction of IFNalpha at 100 ug/ml after 24 hrs. In kind it is functional. In outline:
(§3)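 Human mDCs isolated from PBMCs by CD19+ B-cell depletion then BDCA1 positive selection; plated at 1 × 10^6 cells/mL, compounds in PBS, 37 °C for 24 h; supernatant cytokines by human Luminex multiplex. Representative of four independent experiments.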

For data set [17], the species on record is Homo sapiens. The data set can be described thus: Immunostimulatory activity in human mDC assessed as induction of IP10 at 100 ug/ml after 24 hrs. In kind it is functional. In outline:
as §3

The species entered for data set [18] is Homo sapiens. The data set is described as follows: Immunostimulatory activity in human mDC assessed as induction of IL12 at 100 ug/ml after 24 hrs. In kind it is functional. Put shortly:
as §3

For data set [19], the species on record is Homo sapiens. The data set can be described thus: Immunostimulatory activity in human mDC assessed as induction of IL6 at 100 ug/ml after 24 hrs. In kind it is functional. Put shortly: as §3
The species entered for data set [20] is Homo sapiens. The data set is described as follows: Immunostimulatory activity in human mDC assessed as induction of TNFalpha at 100 ug/ml after 24 hrs. It is filed as functional. Put shortly: as §3
In a further data set the test system is Mus musculus. The data set is described as follows: Immunomodulatory activity in C57BL/6 mouse assessed as induction of IL12 release at 25 mg/kg, sc after 2 hrs by ELISA. More on the design: dose 25 mg/kg. In kind it is functional, organism-based. Put shortly:
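Female C57BL/6 wild-type mice, 5–8 weeks old, n=3; compounds given subcutaneously at 10 or 25 mg/kg. Retro-orbital blood at 2 h; serum cytokines by mouse Luminex multiplex or IL-12 ELISA.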
(In general: In an ELISA, binding on a coated surface is turned into a signal by an enzyme label.)

Data set [21] concerns PBMC. The data set can be described thus: Immunomodulatory activity in human PBMC assessed as induction of IFN-alpha at 100 ug/ml after 24 hrs.

Calls of active or inactive are those of the source. The calls are words filed in the database; no cut-off is given here.

Chain of Toll-like receptor 3 (Homo sapiens) (O15455 whole entry): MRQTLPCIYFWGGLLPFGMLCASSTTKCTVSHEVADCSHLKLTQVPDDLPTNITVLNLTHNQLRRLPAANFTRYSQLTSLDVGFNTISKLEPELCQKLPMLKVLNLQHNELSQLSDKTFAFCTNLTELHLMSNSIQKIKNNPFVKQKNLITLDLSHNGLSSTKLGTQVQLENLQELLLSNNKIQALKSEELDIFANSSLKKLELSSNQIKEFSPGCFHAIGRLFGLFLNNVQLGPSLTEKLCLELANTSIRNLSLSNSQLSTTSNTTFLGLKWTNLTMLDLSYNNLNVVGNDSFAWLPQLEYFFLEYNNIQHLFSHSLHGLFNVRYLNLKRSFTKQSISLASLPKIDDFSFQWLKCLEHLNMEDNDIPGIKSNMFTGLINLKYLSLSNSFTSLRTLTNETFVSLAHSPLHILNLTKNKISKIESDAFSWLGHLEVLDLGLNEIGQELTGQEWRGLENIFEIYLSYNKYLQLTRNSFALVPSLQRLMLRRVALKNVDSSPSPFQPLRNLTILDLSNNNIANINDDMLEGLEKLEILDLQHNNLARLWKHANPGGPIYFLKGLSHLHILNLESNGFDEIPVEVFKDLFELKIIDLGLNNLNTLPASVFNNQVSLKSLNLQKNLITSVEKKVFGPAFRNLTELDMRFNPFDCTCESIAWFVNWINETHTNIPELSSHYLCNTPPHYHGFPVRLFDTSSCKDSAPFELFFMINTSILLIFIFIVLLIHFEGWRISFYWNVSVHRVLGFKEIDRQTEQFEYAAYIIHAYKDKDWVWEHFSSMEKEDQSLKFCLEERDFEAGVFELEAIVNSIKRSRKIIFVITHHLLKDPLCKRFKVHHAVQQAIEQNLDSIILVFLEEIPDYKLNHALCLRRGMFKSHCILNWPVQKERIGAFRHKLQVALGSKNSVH

Take `Nc1ccn([C@@H]2O[C@H](COP(=O)(S)O[C@H]3[C@@H](O)[C@H](n4cnc5c(N)ncnc54)O[C@@H]3COP(=O)(S)O[C@H]3[C@@H](O)[C@H](n4cnc5c(N)ncnc54)O[C@@H]3CO)[C@@H](OP(=O)(S)OC[C@H]3O[C@@H](n4ccc(=O)[nH]c4=O)[C@H](O)[C@@H]3OP(=O)(S)OC[C@H]3O[C@@H](n4ccc5c(=O)[nH]c(N)nc54)[C@H](O)[C@@H]3OP(=O)(S)OC[C@H]3O[C@@H](n4cnc5c(N)ncnc54)[C@H](O)[C@@H]3OP(=O)(S)OC[C@H]3O[C@@H](n4ccc(N)nc4=O)[C@H](O)[C@@H]3OP(=O)(S)OC[C@H]3O[C@@H](n4ccc5c(=O)[nH]c(N)nc54)[C@H](O)[C@@H]3OP(=O)(S)OC[C@H]3O[C@@H](n4ccc(N)nc4=O)[C@H](O)[C@@H]3OP(=O)(S)OC[C@H]3O[C@@H](n4ccc(=O)[nH]c4=O)[C@H](O)[C@@H]3OP(=O)(S)OC[C@H]3O[C@@H](n4ccc(=O)[nH]c4=O)[C@H](O)[C@@H]3OP(=O)(S)OCC(O)COP(=O)(S)O[C@H]3[C@@H](O)[C@H](n4ccc(=O)[nH]c4=O)O[C@@H]3COP(=O)(S)O[C@H]3[C@@H](O)[C@H](n4ccc(=O)[nH]c4=O)O[C@@H]3COP(=O)(S)O[C@H]3[C@@H](O)[C@H](n4ccc(N)nc4=O)O[C@@H]3COP(=O)(S)O[C@H]3[C@@H](O)[C@H](n4ccc5c(=O)[nH]c(N)nc54)O[C@@H]3COP(=O)(S)O[C@H]3[C@@H](O)[C@H](n4ccc(N)nc4=O)O[C@@H]3COP(=O)(S)O[C@H]3[C@@H](O)[C@H](n4cnc5c(N)ncnc54)O[C@@H]3COP(=O)(S)O[C@H]3[C@@H](O)[C@H](n4ccc5c(=O)[nH]c(N)nc54)O[C@@H]3COP(=O)(S)O[C@H]3[C@@H](O)[C@H](n4ccc(=O)[nH]c4=O)O[C@@H]3COP(=O)(S)O[C@H]3[C@@H](O)[C@H](n4ccc(N)nc4=O)O[C@@H]3COP(=O)(S)O[C@H]3[C@@H](O)[C@H](n4cnc5c(N)ncnc54)O[C@@H]3COP(=O)(S)O[C@H]3[C@@H](O)[C@H](n4cnc5c(N)ncnc54)O[C@@H]3CO)[C@H]2O)c(=O)n1` (some centres not stated): in data set [1], the remaining at 10 min was found to be 87%. Also, the fold change (FC) in data set [2] is 0.4. Also, the Ratio in the data set listed under Homo sapiens [3] came out at 53.8. In data set [4], the outcome was inactive. Moreover, the result in the data set filed under Homo sapiens [5], in the data set listed under Homo sapiens [15], in the data set listed under Homo sapiens [16], in the data set listed under Homo sapiens [17], in the data set filed under Homo sapiens [18] and in the data set listed under Homo sapiens [19] was Active. Further, the outcome in the data set filed under Homo sapiens [20] and in the data set with Mus musculus was Active. The Activity was 223 pg/mL in the data set with PBMC [6]; 39 pg/mL in the data set with PBMC [7]; 434 pg/mL in the data set with PBMC [8]; 2200 pg/mL in the data set with PBMC [9]; 5880 pg/mL with PBMC [10]; 1020 pg/mL in the data set on PBMC [11]. The Activity with PBMC [12] amounted to 42100 pg/mL; with PBMC [13] it was 791 pg/mL; with PBMC [14], 47 pg/mL. The IFN-alpha in the data set on PBMC [21] amounted to 292 pg/mL.
